How the values were obtained:
[1] = target: T1, breast cancer resistance protein (BCRP) (Homo sapiens, UniProt Q9UNQ0); test: BCRP transwell efflux ratio; assay type: in vitro ADME; details: B_A Papp (n = 3) / A_B Papp (n = 3)
T1 sequence (Q9UNQ0 1-655): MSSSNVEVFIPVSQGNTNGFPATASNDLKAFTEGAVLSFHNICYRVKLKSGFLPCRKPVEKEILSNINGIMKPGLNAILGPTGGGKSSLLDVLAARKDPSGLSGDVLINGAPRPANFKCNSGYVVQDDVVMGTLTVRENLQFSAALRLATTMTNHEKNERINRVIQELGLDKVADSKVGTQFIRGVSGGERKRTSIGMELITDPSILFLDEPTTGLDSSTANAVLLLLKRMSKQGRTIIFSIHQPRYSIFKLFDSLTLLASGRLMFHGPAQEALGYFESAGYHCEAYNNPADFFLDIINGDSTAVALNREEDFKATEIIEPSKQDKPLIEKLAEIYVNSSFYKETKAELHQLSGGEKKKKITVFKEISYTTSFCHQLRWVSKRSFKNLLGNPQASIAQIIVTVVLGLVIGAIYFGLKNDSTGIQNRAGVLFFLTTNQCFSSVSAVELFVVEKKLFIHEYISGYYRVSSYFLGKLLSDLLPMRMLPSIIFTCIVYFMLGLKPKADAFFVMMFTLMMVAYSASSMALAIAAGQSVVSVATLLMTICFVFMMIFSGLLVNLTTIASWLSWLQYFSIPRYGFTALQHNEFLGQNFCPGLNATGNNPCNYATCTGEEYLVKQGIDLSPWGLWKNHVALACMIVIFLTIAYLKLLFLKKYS

[2] = NHP brain-to-plasma and CSF-to-plasma Kp,uu time course experiment; assay type: in vivo, cynomolgus monkeys; details: IV infusion for 15 min
Outline: (§1)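 Cynomolgus monkeys (six total) received a three‐compound cassette in 10% captisol in sterile water as a 15 min IV infusion via saphenous or cephalic vein. Plasma (vena cava, K₂EDTA), lumbar CSF after euthanasia, and excised brain were taken from 2 animals per time point at about 17, 30 and 60 min after infusion start. Samples were quantified by LC‐MS/MS after protein precipitation, and Kp,uu was calculated from unbound concentrations.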

[3] = NHP CSF-to-plasma Kp,uu experiment; assay type: in vivo, cynomolgus monkeys; details: cynomolgus, cynomolgus monkey, intravenous
Outline: as §1

[4] = NHP brain-to-plasma Kp,uu experiment; assay type: in vivo, cynomolgus monkeys; details: cynomolgus, cynomolgus monkey, intravenous
Outline: as §1

MDR1 = MDR1 (Homo sapiens, UniProt P08183); test: NIH MDR1-MDCKI transwell efflux assay; assay type: in vitro ADME
NHP brain tissue binding = assay type: in vitro ADME; details: monkey, brain homogenate
Outline: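 Brain was homogenized in PBS at 1:3 (w:v) and dialysed against PBS in a rapid equilibrium dialysis device for 18 h at 37°C, 5% CO₂, shaking at 150 rpm. Samples were matrix‐matched, precipitated with acetonitrile containing internal standard, and analysed by LC‐MS/MS. fu = receiver/donor peak‐area ratio, corrected for dilution factor 4.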

[5] = MDCK A-B passive permeability; assay type: in vitro ADME, canine; details: dog
Outline: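 MDCKII cells seeded at 60 000 cells/cm² on 1 µm pore transwell inserts and used on day 4. Test compound at 1 µM in HBSS added to donor, with 0.1% BSA in receiver. Donor sampled at 0 min; donor and receiver sampled at 90 min, 37°C, analysed by LC‐MS/MS. Papp = (dQ/dt)/(A×C0). Monolayer integrity confirmed by lucifer yellow A‐B <2%; recovery >70%.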

MDR1, sequence (P08183 whole entry): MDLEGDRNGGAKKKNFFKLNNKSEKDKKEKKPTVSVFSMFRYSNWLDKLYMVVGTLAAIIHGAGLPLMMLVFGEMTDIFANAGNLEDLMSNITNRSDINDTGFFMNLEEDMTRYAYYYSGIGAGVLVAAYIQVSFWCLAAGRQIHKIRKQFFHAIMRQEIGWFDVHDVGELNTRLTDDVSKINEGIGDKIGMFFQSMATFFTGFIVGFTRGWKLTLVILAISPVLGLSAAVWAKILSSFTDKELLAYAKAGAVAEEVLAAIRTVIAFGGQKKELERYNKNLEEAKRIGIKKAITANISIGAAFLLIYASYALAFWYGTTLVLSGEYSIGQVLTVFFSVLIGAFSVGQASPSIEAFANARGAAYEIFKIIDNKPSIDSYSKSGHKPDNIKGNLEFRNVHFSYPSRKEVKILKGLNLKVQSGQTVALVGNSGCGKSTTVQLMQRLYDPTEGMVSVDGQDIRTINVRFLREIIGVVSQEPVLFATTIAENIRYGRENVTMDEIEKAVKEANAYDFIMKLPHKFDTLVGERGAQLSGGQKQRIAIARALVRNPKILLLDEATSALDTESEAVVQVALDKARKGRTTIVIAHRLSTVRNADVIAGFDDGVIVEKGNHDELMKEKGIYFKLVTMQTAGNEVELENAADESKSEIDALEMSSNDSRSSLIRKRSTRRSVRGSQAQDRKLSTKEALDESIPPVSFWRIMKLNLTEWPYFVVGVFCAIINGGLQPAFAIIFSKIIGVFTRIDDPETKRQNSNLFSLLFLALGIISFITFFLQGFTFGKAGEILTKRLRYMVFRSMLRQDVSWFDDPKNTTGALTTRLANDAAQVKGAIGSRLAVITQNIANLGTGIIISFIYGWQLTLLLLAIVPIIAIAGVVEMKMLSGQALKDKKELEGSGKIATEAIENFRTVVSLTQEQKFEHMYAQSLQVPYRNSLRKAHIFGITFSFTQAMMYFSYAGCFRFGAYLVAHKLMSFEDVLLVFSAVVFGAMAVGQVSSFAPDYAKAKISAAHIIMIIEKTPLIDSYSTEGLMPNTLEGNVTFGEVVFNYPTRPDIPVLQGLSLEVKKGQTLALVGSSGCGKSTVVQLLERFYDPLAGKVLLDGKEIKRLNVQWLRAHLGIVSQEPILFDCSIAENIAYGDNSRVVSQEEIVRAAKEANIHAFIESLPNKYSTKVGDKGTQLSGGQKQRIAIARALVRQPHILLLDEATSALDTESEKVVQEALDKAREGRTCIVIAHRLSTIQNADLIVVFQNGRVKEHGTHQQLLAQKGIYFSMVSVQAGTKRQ

| SMILES | BCRP ER [1] | Time for unbound brain concentration to reach equilibrium with unbound plasma concentration [2] | Time for lumbar CSF to equilibrate with plasma ([2]; lumbar CSF) | Kp uu at 1 h [3] | Kp uu [4] | MDR1/BCRP substrate classification (MDR1; ER of 3 as cutoff to classify substrates) | efflux ratio at 90 min, 1 µM (MDR1; human, MDCK-MDR1) | fraction unbound at 18 h (NHP brain tissue binding) | Papp A→B at 90 min, 1 µM [5] | ER in NIH MDR1 assay relative to current MDR1 assay (MDR1; NIH MDR1-MDCKI vs internal MDR1-MDCKII) |
| --- | --- | --- | --- | --- | --- | --- | --- | --- | --- | --- |
| Cc1cc(=O)n(-c2ccccc2)n1C [Antipyrine] | 0.9 | ≤ 15 min | ~ 1 h | 1 | 0.96 | no MDR1/BCRP efflux transporter interactions | 1 | ~1 | 32.8 ± 9 ×10⁻⁶ cm/s | – |
| C=C[C@H]1C[N@@]2CC[C@H]1C[C@@H]2[C@@H](O)c1ccnc2ccc(OC)cc12 [quinidine] | – | – | – | – | – | – | – | – | – | more than 10 fold |
